In ChEMBL document CHEMBL1122635, “Synthesis and physicochemical and neurotoxicity studies of 1-(4-substituted-2,5-dihydroxyphenyl)-2-aminoethane analogues of 6-hydroxydopamine” (1984):

Legend:
Rattus norvegicus [1] = assay: Ability to inhibit norepinephrine uptake in rat atria was determined at 486 umol/kg; type: functional
Outline: (§1)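 Male Sprague-Dawley rats (120 ± 10 g) got the dose in 0.9% saline with 0.1% ascorbic acid, 0.2 mL i.v. via the left femoral vein under light halothane. Controls got vehicle. At 24 h, atria were cut into four 10-15 mg pieces and incubated 30 min at 37 °C under 95% O2/5% CO2 in Krebs-Ringer bicarbonate (pH 7.35) with 10^-7 M [3H]NE. A 10 min washout followed, then HClO4 extracts were counted. Inhibition = control minus treated, 12 determinations from 3 rats, mean ± SD.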

Rattus norvegicus [2] = assay: Ability to inhibit norepinephrine uptake in rat atria was determined at 486uM/kg; b denotes 'Rats expired with in 30 min after injection'; type: functional, organism-based; outline: as §1
Rattus norvegicus [3] = assay: Ability to inhibit norepinephrine uptake in rat atria was determined at 365 umol/kg; type: functional; outline: as §1
Rattus norvegicus [4] = assay: Ability to inhibit norepinephrine uptake in rat atria was determined at 730uM/kg; b denotes 'Rats expired with in 30 min after injection'; type: functional, organism-based; outline: as §1
Rattus norvegicus [5] = assay: Ability to inhibit norepinephrine uptake in rat atria was determined at 97 umol/kg; type: functional; outline: as §1
Rattus norvegicus [6] = assay: Ability to inhibit norepinephrine uptake in rat atria was determined at 365uM/kg; b denotes 'Rats expired with in 30 min after injection'; type: functional, organism-based; outline: as §1
Rattus norvegicus [7] = assay: Ability to inhibit norepinephrine uptake in rat atria was determined at122uM/kg; b denotes 'Rats expired with in 30 min after injection'; type: functional, organism-based; outline: as §1
Rattus norvegicus [8] = assay: Ability to inhibit norepinephrine uptake in rat atria was determined at 49 uM/kg; type: functional; outline: as §1
Rattus norvegicus [9] = assay: Ability to inhibit norepinephrine uptake in rat atria was determined at 243uM/kg; b denotes 'Rats expired with in 30 min after injection'; type: functional, organism-based; outline: as §1
Rattus norvegicus [10] = assay: Ability to inhibit norepinephrine uptake in rat atria was determined at 24 uM/kg; type: functional; outline: as §1
Rattus norvegicus [11] = assay: Ability to inhibit norepinephrine uptake in rat atria was determined at 73 uM/kg; type: functional; outline: as §1
Rattus norvegicus [12] = assay: Ability to inhibit norepinephrine uptake in rat atria was determined at 243 umol/kg; type: functional; outline: as §1
Rattus norvegicus [13] = assay: Ability to inhibit norepinephrine uptake in rat atria was determined at 122 umol/kg; type: functional; outline: as §1

With `NCCc1cc(O)c(C(=O)O)cc1O` the inhibition in vivo at 486 µmol/kg (Rattus norvegicus [1]) was 0%.

With `NCCc1cc(O)c(Cl)cc1O` the inhibition in vivo at 486 µmol/kg (Rattus norvegicus [1]) was 0%.

`NCCc1cc(O)c([N+](=O)[O-])cc1O` gave an inhibition in vivo at 486 µmol/kg (Rattus norvegicus [1]) of 0%.

In the case of `NCCc1cc(O)ccc1O`, the inhibition in vivo at 486 µmol/kg (Rattus norvegicus [1]) is reported as 0%.

`N#Cc1cc(O)c(CCN)cc1O` was tested, and the inhibition in vivo at 486 µmol/kg (Rattus norvegicus [1]) was 0%.

With `COc1cc(O)c(CCN)cc1O` the inhibition (Rattus norvegicus [2]) was “Rats expired within 30min after injection”, the inhibition in vivo at 365 µmol/kg (Rattus norvegicus [3]) was 26% and the inhibition (Rattus norvegicus [4]) was “Rats expired within 30min after injection”.

`NCCc1cc(O)c(N)cc1O` was tested, and the inhibition in vivo at 97 µmol/kg (Rattus norvegicus [5]) was 91%, the inhibition (Rattus norvegicus [2]) was “Rats expired within 30min after injection” and the inhibition (Rattus norvegicus [6]) was “Rats expired within 30min after injection”. The inhibition (Rattus norvegicus [7]) was “Rats expired within 30min after injection”, the Inhibition (Rattus norvegicus [8]) was 60% and the inhibition (Rattus norvegicus [9]) was “Rats expired within 30min after injection”. The Inhibition (Rattus norvegicus [10]) was 20%, the inhibition (Rattus norvegicus [4]) was “Rats expired within 30min after injection” and the Inhibition (Rattus norvegicus [11]) was 80%.

`NCCc1cc(O)c(O)cc1O` [OXIDOPAMINE] was tested, and the inhibition in vivo at 97 µmol/kg (Rattus norvegicus [5]) was 79%, the inhibition in vivo at 486 µmol/kg (Rattus norvegicus [1]) was 87% and the Inhibition (Rattus norvegicus [8]) was 68%. It also gave an inhibition in vivo at 243 µmol/kg (Rattus norvegicus [12]) of 85%, an Inhibition (Rattus norvegicus [10]) of 45% and an inhibition in vivo at 122 µmol/kg (Rattus norvegicus [13]) of 79%. The Inhibition (Rattus norvegicus [11]) was 74%.

In the case of `NCCc1cc(O)c(Br)cc1O`, the inhibition in vivo at 243 µmol/kg (Rattus norvegicus [12]) is reported as 10% and the inhibition in vivo at 122 µmol/kg (Rattus norvegicus [13]) is reported as 0%.

`Cc1cc(O)c(CCN)cc1O` was tested, and the inhibition (Rattus norvegicus [2]) was “Rats expired within 30min after injection”, the inhibition in vivo at 243 µmol/kg (Rattus norvegicus [12]) was 27% and the inhibition in vivo at 122 µmol/kg (Rattus norvegicus [13]) was 19%. For the same compound, the inhibition in vivo at 365 µmol/kg (Rattus norvegicus [3]) was 24%, the inhibition (Rattus norvegicus [4]) was “Rats expired within 30min after injection” and the Inhibition (Rattus norvegicus [11]) was 16%.
